Measured values from ChEMBL document CHEMBL2401709 (J Med Chem, 2013).
Calls of active or inactive are those of the source. The calls are words filed in the database; no cut-off is given here.

What was measured:
[1] = biological target: T1, Cyclin-dependent kinase 1 (Homo sapiens, UniProt P06493); experiment: Inhibition of CDK1 in human G361 cells sensitized with nocodazole assessed as PP1alpha phosphorylation at Thr320 at 640 nM after 8 hrs by immunoblotting analysis; assay type: cell-based; conditions: G-361
In short: (§1)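 G361 cells arrested in mitosis with nocodazole, then dosed with compound. Lysates in Laemmli buffer were immunoblotted on nitrocellulose with antibodies to phospho-PP1α (T320) and phospho-NPM (T199). Peroxidase secondaries with ECL detection.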

G-361 [2] = experiment: Induction of apoptosis in human G361 cells assessed as decrease in Mcl-1 at 300 nM after 24 hrs by immunoblotting analysis; assay type: functional, cell-based
In short: (§2)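 Treated G361 cells harvested into Laemmli sample buffer. Proteins resolved by SDS-PAGE and blotted to nitrocellulose. Membranes blocked, probed overnight with specific primary antibodies, then peroxidase-conjugated secondaries. ECL detection by CCD camera. Actin served as loading control.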

[3] = biological target: Cyclin-dependent kinase 2/cyclin E1 (Homo sapiens) (UniProt P24864+P24941); experiment: Ratio of roscovitine IC50 to compound IC50 for human recombinant CDK2/Cyclin E; assay type: protein-complex assay
[4] = biological target: Cyclin-dependent kinase 7 (Homo sapiens) (UniProt P50613); experiment: Inhibition of CDK7 in human G361 cells assessed as reduction of phosphorylation of CDK2 at T160 by immunoblotting analysis; assay type: cell-based; conditions: G-361; in short: as §2
[5] = biological target: Cyclin-dependent kinase 7 (Homo sapiens) (UniProt P50613); experiment: Inhibition of CDK7 in human G361 cells assessed as reduction of phosphorylation of CDK1 at T161 by immunoblotting analysis; assay type: cell-based; conditions: G-361; in short: as §2
[6] = biological target: Cyclin-dependent kinase 2 (Homo sapiens) (UniProt P24941); experiment: Inhibition of CDK2 in human G361 cells sensitized with nocodazole assessed as NPM phosphorylation at Thr199 at 640 nM after 4 hrs by immunoblotting analysis; assay type: cell-based; conditions: G-361; in short: as §1
[7] = biological target: T1, Cyclin-dependent kinase 1; experiment: Inhibition of CDK1 in human G361 cells sensitized with nocodazole assessed as PP1alpha phosphorylation at Thr320 at 640 nM after 4 hrs by immunoblotting analysis; assay type: cell-based; conditions: G-361; in short: as §1
G-361 [8] = experiment: Induction of apoptosis in human G361 cells assessed as decrease in Mcl-1 at 640 nM up to 2 hrs by immunoblotting analysis; assay type: functional, cell-based; in short: as §2
G-361 [9] = experiment: Induction of apoptosis in human G361 cells assessed as caspase 3/7 activation at 640 nM after 16 hrs by Ac-DEVD-AMC-based fluorimetry assay; assay type: functional, cell-based
G-361 [10] = experiment: Induction of apoptosis in human G361 cells assessed as induction of PARP-1 clevage at 640 nM after 16 hrs by immunoblotting analysis; assay type: functional, cell-based; in short: as §2
G-361 [11] = experiment: Induction of apoptosis in human G361 cells assessed as reduction of retinoblastoma protein level at 640 nM after 16 hrs by immunoblotting analysis; assay type: functional, cell-based; in short: as §2
G-361 [12] = experiment: Induction of apoptosis in human G361 cells assessed as dephosphorylation of RNA polymerase 2 at Ser5 at 640 nM up to 1 hr by immunoblotting analysis; assay type: functional, cell-based; in short: as §2
G-361 [13] = experiment: Induction of apoptosis in human G361 cells assessed as dephosphorylation of RNA polymerase 2 at Ser2 at 640 nM up to 1 hr by immunoblotting analysis; assay type: functional, cell-based; in short: as §2
G-361 [14] = experiment: Induction of apoptosis in human G361 cells assessed as dephosphorylation of retinoblastoma protein at Ser780 at 640 nM up to 1 hr by immunoblotting analysis; assay type: functional, cell-based; in short: as §2
G-361 [15] = experiment: Induction of apoptosis in human G361 cells assessed as dephosphorylation of retinoblastoma protein at Ser612 at 640 nM up to 1 hr by immunoblotting analysis; assay type: functional, cell-based; in short: as §2
G-361 [16] = experiment: Induction of apoptosis in human G361 cells assessed as reduction of RNA polymerase 2 level at 640 nM after 16 hrs by immunoblotting analysis; assay type: functional, cell-based; in short: as §2
G-361 [17] = experiment: Induction of apoptosis in human G361 cells assessed as increase in p53 after 24 hrs by immunoblotting analysis; assay type: functional, cell-based; in short: as §2
G-361 [18] = experiment: Induction of apoptosis in human G361 cells assessed as decrease in Mcl-1 after 24 hrs by immunoblotting analysis; assay type: functional, cell-based; in short: as §2
G-361 [19] = experiment: Induction of apoptosis in human G361 cells assessed as increase of caspase 3/7 activation using Ac-DEVD-AMC as substrate at 20 to 1280 nM after 24 hrs by fluorimetry assay; assay type: functional, cell-based
G-361 [20] = experiment: Induction of apoptosis in human G361 cells assessed as induction of PARP-1 clevage at 80 nM after 24 hrs by immunoblotting analysis; assay type: functional, cell-based; in short: as §2
[21] = biological target: Cyclin-dependent kinase 9 (Homo sapiens) (UniProt P50750); experiment: Inhibition of CDK9-mediated RNA polymerase 2 phosphorylation at ser2 in human G361 cells at 300 nM after 24 hrs by immunoblotting analysis; assay type: cell-based; conditions: G-361; in short: as §2
CDK2/CDK4 (Homo sapiens) = CDK2/CDK4 (Homo sapiens) (UniProt P11802+P24941); experiment: Inhibition of CDK2/4-mediated retinoblastoma protein phosphorylation at ser780 in human G361 cells at 300 nM after 24 hrs by immunoblotting analysis; assay type: cell-based; conditions: G-361; in short: as §2
G-361 [22] = experiment: Induction of apoptosis in human G361 cells assessed as decrease in Mcl-1 protein level at 300 nM after 24 hrs by immunoblotting analysis; assay type: functional, cell-based; in short: as §2
G-361 [23] = experiment: Induction of apoptosis in human G361 cells assessed as induction of PARP-1 clevage at 300 nM after 24 hrs by immunoblotting analysis; assay type: functional, cell-based; in short: as §2
G-361 [24] = experiment: Induction of apoptosis in human G361 cells assessed as induction of caspase-9 clevage at 300 nM after 24 hrs by immunoblotting analysis; assay type: functional, cell-based; in short: as §2
G-361 [25] = experiment: Induction of apoptosis in human G361 cells assessed as induction of caspase-3 clevage at 300 nM after 24 hrs by immunoblotting analysis; assay type: functional, cell-based; in short: as §2
G-361 [26] = experiment: Induction of apoptosis in human G361 cells assessed as induction of caspase-7 clevage at 300 nM after 24 hrs by immunoblotting analysis; assay type: functional, cell-based; in short: as §2
G-361 [27] = experiment: Induction of apoptosis in human G361 cells assessed as caspase 9 activation using Ac-DEHD-AMC as substrate at 300 nM after 24 hrs by fluorimetry assay; assay type: functional, cell-based; conditions: in the assay text read “Ac-LEHD-AMC” for “Ac-DEHD-AMC”
In short: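 G361 lysates were made in CHAPS extraction buffer, pH 7.4, clarified at 10000g, and protein-equalized. They were incubated 24 h with 100 μM Ac-LEHD-AMC in 100 mM HEPES pH 7.5, 0.5 mM EDTA, 20% glycerol, 5 mM DTT. AMC fluorescence read at 355/460 nm (ex/em).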

G-361 [28] = experiment: Induction of apoptosis in human G361 cells assessed as caspase 3/7 activation using Ac-DEVD-AMC as substrate at 300 nM after 24 hrs by fluorimetry assay; assay type: functional, cell-based
HeLa = experiment: Cytotoxicity against human HeLa cells assessed as growth inhibition after 72 hrs by calcein AM staining-based fluoroscence assay; assay type: functional, cell-based
HCT-116 = experiment: Cytotoxicity against human HCT116 cells assessed as growth inhibition after 72 hrs by calcein AM staining-based fluoroscence assay; assay type: functional, cell-based; conditions: HCT-116, 72 h
HOS = experiment: Cytotoxicity against human HOS cells assessed as growth inhibition after 72 hrs by calcein AM staining-based fluoroscence assay; assay type: functional, cell-based
G-361 [29] = experiment: Cytotoxicity against human G361 cells assessed as growth inhibition after 72 hrs by calcein AM staining-based fluoroscence assay; assay type: functional, cell-based; conditions: G-361, 72 h
MCF7 = experiment: Cytotoxicity against human MCF7 cells assessed as growth inhibition after 72 hrs by calcein AM staining-based fluoroscence assay; assay type: functional, cell-based; conditions: MCF7, 72 h
K562 = experiment: Cytotoxicity against human K562 cells assessed as growth inhibition after 72 hrs by calcein AM staining-based fluoroscence assay; assay type: functional, cell-based; conditions: K562, 72 h
CDK9/cyclin T1 = CDK9/cyclin T1 (Homo sapiens, UniProt P50750); experiment: Inhibition of CDK9/Cyclin T1 (unknown origin) using (YSPTSPS)2KK peptide as substrate; assay type: protein-complex assay
In short: (§3)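 CDK5/p35, CDK7/cyclin H/MAT1 and CDK9/cyclin T1 in 10 μL reactions with 0.05 μCi [γ-33P]ATP. CDK5 used 1 mg/mL histone H1 with 0.15 μM ATP. CDK7 and CDK9 used (YSPTSPS)2KK with 1.5 μM ATP. Stopped with H3PO4, spotted on P-81, washed. IC50 from dose-response curves.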

CDK7/Cyclin H/MNAT1 = CDK7/Cyclin H/MNAT1 (Homo sapiens, UniProt P50613); experiment: Inhibition of CDK7/Cyclin-H/MAT 1 (unknown origin) using (YSPTSPS)2KK peptide as substrate; assay type: protein-complex assay; in short: as §3
[30] = biological target: Cyclin-dependent kinase 5/CDK5 activator 1 (Homo sapiens, UniProt Q00535); experiment: Inhibition of CDK5/p35 (unknown origin) using histone H1 as substrate; assay type: protein-complex assay; in short: as §3
[31] = biological target: Cyclin-dependent kinase 2/cyclin E1 (Homo sapiens, UniProt P24941); experiment: Inhibition of human recombinant CDK2/Cyclin E expressed in baculovirus infected sf9 cells using histone H1 as substrate
G-361 [32] = experiment: Induction of apoptosis in human G361 cells assessed as increase of activated caspase 3/7 level using Ac-DEVD-AMC as substrate at 20 to 1280 nM after 24 hrs by fluorimetry assay

T1 sequence (P06493 whole entry, looked up): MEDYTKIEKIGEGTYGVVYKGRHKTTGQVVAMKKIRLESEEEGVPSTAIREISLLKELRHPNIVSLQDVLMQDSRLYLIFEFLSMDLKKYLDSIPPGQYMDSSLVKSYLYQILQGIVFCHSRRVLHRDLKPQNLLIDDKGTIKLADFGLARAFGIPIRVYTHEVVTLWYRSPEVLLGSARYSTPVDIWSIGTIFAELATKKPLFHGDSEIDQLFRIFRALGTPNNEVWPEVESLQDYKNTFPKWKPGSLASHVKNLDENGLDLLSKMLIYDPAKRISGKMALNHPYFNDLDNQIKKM
Cyclin-dependent kinase 7 (Homo sapiens), sequence (P50613 whole entry): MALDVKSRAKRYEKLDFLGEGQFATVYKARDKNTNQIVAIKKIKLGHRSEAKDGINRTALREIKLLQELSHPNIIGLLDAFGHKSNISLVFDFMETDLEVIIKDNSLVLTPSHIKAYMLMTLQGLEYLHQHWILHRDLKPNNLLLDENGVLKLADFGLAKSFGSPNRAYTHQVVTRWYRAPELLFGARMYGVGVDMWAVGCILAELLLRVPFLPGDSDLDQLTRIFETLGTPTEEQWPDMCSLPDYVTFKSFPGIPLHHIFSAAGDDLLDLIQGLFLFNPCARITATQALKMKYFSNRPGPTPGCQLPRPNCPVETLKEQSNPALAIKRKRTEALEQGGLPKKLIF
Cyclin-dependent kinase 9 (Homo sapiens), sequence (P50750 whole entry): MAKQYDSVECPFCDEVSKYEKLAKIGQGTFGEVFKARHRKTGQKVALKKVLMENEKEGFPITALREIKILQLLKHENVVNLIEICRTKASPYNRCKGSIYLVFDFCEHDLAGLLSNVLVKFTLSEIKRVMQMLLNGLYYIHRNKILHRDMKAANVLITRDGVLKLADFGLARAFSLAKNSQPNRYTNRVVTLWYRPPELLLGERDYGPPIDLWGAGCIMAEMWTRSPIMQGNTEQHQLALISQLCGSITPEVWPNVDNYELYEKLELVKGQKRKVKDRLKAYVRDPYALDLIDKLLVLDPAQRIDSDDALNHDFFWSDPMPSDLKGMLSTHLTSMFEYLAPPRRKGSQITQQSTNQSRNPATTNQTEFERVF
Cyclin-dependent kinase 5/CDK5 activator 1, sequence (Q00535 whole entry): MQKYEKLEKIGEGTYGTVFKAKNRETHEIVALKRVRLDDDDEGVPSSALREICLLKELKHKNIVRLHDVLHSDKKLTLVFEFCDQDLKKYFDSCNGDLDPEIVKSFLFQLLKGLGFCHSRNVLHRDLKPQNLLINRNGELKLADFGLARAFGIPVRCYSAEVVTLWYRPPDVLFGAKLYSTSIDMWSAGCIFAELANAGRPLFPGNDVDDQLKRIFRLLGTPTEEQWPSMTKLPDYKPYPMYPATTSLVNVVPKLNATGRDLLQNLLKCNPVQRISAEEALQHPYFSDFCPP
Cyclin-dependent kinase 5/CDK5 activator 1, sequence (Q15078 whole entry, further chain): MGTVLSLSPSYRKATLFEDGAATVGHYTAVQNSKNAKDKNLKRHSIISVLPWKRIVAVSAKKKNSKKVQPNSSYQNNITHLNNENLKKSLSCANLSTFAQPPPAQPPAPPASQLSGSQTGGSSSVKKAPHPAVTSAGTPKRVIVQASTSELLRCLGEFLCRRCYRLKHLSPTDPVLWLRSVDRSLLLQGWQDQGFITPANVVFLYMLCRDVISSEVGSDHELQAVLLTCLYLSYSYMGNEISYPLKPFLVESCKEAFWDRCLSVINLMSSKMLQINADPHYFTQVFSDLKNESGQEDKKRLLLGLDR
CDK9/cyclin T1, sequence (O60563 whole entry): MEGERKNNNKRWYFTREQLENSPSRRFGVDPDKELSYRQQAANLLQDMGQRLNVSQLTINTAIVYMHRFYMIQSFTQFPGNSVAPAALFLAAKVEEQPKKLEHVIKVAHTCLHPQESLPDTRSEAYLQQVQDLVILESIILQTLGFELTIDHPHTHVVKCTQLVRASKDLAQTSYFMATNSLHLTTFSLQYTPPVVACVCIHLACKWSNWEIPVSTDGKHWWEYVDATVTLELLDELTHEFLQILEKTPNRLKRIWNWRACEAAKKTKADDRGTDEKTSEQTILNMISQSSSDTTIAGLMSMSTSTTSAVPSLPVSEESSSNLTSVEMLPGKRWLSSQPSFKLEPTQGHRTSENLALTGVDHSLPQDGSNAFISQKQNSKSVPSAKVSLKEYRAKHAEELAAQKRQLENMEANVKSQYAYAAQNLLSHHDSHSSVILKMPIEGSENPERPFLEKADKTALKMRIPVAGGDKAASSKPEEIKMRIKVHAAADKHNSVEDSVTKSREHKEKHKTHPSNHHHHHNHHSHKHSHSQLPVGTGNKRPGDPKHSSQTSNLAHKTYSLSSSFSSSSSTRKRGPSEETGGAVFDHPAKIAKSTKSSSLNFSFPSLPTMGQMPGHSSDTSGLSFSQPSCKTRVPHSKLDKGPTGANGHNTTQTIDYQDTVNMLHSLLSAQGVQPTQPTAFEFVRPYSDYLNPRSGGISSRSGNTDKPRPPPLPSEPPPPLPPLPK
CDK9/cyclin T1, sequence (P50750 whole entry): as the sequence (P50750 whole entry) above
CDK7/Cyclin H/MNAT1, sequence (P51946 whole entry): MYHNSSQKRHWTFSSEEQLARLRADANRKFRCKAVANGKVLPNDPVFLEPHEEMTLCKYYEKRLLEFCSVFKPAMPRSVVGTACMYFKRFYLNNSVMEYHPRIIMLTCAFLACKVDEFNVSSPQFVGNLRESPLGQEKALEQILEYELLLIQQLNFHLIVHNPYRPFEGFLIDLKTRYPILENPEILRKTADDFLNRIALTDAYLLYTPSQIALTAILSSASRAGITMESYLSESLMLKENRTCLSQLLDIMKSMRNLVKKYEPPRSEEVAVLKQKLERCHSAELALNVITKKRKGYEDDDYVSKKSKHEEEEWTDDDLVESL
CDK7/Cyclin H/MNAT1, sequence (P50613 whole entry): as the sequence (P50613 whole entry) above
CDK7/Cyclin H/MNAT1, sequence (P51948 whole entry, further chain): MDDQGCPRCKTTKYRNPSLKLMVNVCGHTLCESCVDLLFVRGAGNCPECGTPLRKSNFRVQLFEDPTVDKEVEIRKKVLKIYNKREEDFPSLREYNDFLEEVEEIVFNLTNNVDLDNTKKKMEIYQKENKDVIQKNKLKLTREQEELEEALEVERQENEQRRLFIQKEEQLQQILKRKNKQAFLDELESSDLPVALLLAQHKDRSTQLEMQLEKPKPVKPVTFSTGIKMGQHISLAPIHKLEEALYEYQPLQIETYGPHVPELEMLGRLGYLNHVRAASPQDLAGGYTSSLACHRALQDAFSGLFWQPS

NC1CCC(Nc2nc(NCc3ccc(-c4ccccc4O)nc3)c3ncn(C4CCCC4)c3n2)CC1 (stereo not drawn)
inhibition [1]: Active | Activity (G-361 [2]): Active | Ratio IC50 [3]: 20 | inhibition [4]: Active | inhibition [5]: Active | inhibition [6]: Active | inhibition [7]: Active | Activity (G-361 [8]): Active | Activity (G-361 [9]): Active | Activity (G-361 [10]): Active | Activity (G-361 [11]): Active | Activity (G-361 [12]): Active | Activity (G-361 [13]): Active | Activity (G-361 [14]): Active | Activity (G-361 [15]): Active | Activity (G-361 [16]): Active | Activity (G-361 [17]): Dose-dependent effect | Activity (G-361 [18]): Dose-dependent effect | Activity (G-361 [19]): Active | Activity (G-361 [20]): Active | Inhibition of RNA polymerase II Ser2 phosphorylation (qualitative) [21]: Active | inhibition (CDK2/CDK4 (Homo sapiens)): Active | Activity (G-361 [22]): Active | Activity (G-361 [23]): Active | Activity (G-361 [24]): Active | Activity (G-361 [25]): Active | Activity (G-361 [26]): Active | Activity (G-361 [27]): Active | Activity (G-361 [28]): Active | IC50 (HeLa): 16 nM | IC50 (HCT-116): 35 nM | IC50 (HOS): 14 nM | IC50 (G-361 [29]): 24 nM | IC50 (MCF7): 18 nM | IC50 (K562): 16 nM | IC50 (CDK9/cyclin T1): 10.9 nM | IC50 (CDK7/Cyclin H/MNAT1): 306 nM | IC50 [30]: 18.7 nM | IC50 [31]: 7.1 nM | Activity (G-361 [32]): Active

NC1CCC(Nc2nc(NCc3ccc(-c4ccoc4)nc3)c3ncn(C4CCCC4)c3n2)CC1 (stereo not drawn)
Activity (G-361 [2]): Active | Ratio IC50 [3]: 20 | Inhibition of RNA polymerase II Ser2 phosphorylation (qualitative) [21]: Active | inhibition (CDK2/CDK4 (Homo sapiens)): Active | Activity (G-361 [22]): Active | Activity (G-361 [23]): Active | Activity (G-361 [24]): Active | Activity (G-361 [25]): Active | Activity (G-361 [26]): Active | Activity (G-361 [27]): Active | Activity (G-361 [28]): Active | IC50 (HeLa): 15 nM | IC50 (HCT-116): 46 nM | IC50 (HOS): 24 nM | IC50 (G-361 [29]): 97 nM | IC50 (MCF7): 32 nM | IC50 (K562): 56 nM | IC50 [31]: 8 nM
